We go through 9 compounds from ChEMBL document CHEMBL1130113 (J Med Chem, 1997).

Experiment [1] concerns the target Delta-type opioid receptor (Rattus norvegicus, UniProt P33533). Put plainly: Affinity was assessed using competitive binding assay labeled with [3H]DPDPE (6.3 nM) for Opioid receptor delta 1. Summed up: (§1)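 Rat brain synaptosomal membranes, preincubated, in duplicate tubes. Buffer 50 mM HEPES pH 7.5, 5 mM MgCl2, glycerol, protease inhibitors. Equilibrium incubation 120 min at room temperature (22-23 °C). Labeled peptide displaced by 6-14 analogue concentrations spanning a 1000-fold range. Filtered on glass fiber and washed 3× with ice-cold buffer containing 0.01% BSA. Ki from IC50 by Cheng-Prusoff.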

The target in experiment [2] is Mu-type opioid receptor (Rattus norvegicus, UniProt P33535). Put plainly: Affinity was assessed using competitive binding assay labeled with [3H]- DAGO (1.28 nM) for Opioid receptor mu 1. The gist of the method: as §1
Sequence of Mu-type opioid receptor (Rattus norvegicus, UniProt P33535) (P33535 whole entry): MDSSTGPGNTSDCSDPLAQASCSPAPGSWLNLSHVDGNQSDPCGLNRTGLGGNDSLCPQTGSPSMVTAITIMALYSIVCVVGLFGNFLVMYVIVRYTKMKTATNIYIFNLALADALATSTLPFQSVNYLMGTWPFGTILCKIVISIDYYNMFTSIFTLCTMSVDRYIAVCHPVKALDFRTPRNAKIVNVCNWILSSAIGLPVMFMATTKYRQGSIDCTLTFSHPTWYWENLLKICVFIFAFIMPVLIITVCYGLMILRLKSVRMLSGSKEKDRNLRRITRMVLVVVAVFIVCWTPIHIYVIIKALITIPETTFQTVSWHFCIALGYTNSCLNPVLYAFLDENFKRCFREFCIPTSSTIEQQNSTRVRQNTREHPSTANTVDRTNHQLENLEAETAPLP
A short description of experiment [3]: IC50 ratio measured as the IC50 value of GPI to that of MVD. Format: functional.
For experiment [4], the target named is Mu-type opioid receptor (Cavia porcellus, UniProt P97266). Put plainly: Functional biological activity for mu opioid receptor was determined in vitro, on guinea pig ileum (GPI). The class given is tissue-based. The gist of the method:
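A 2-3 cm guinea pig ileum segment was held in a 20 mL organ bath with 70 µM hexamethonium bromide and 0.125 µM mepyramine maleate, gassed with 95% O2/5% CO2 at 36 °C. Transmural stimulation used 0.5 ms square-wave pulses at 0.1 Hz, at 1.5× maximal-twitch voltage (~30 V). Twitch inhibition was read from dose-response curves against dermorphin or morphine.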

In experiment [5] the target is Delta-type opioid receptor (Mus musculus, UniProt P32300). Put plainly: Functional biological activity for Opioid receptor delta 1 was determined in vitro, on mouse vas deferens (MVD). The class given is tissue-based.
Sequence of Delta-type opioid receptor (Mus musculus, UniProt P32300) (P32300 whole entry): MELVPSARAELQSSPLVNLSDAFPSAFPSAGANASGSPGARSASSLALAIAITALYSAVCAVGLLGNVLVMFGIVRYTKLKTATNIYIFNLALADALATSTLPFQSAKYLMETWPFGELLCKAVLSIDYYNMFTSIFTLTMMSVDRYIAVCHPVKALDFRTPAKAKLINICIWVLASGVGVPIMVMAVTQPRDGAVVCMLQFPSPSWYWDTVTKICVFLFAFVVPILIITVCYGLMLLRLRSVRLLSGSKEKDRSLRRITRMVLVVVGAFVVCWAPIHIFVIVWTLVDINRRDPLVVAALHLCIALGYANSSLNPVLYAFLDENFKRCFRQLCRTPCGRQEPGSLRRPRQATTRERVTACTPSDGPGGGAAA
The target in experiment [6] is Opioid receptors; mu & delta (Homo sapiens) (UniProt P41143+P35372). Put plainly: Selectivity ratio measured as the Ki ratio of mu receptor th that of delta receptor. The class given is protein assay. Summed up:
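Ratio of Ki values for mu and delta receptors. Both were measured in rat brain synaptosomal membranes in 50 mM HEPES pH 7.5 with 5 mM MgCl2, glycerol and protease inhibitors, for 120 min at 22-23 °C. Radioligand was displaced by 6-14 concentrations over a 1000-fold range. Bound ligand was collected by glass-fiber filtration, and Ki came from IC50 by Cheng-Prusoff.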

Where a SMILES comes first, the peptide text is derived from it. [ ]: non-standard residue; d: D form. Aib = CC(C)(N)C(=O)O

Sequence of Mu-type opioid receptor (Cavia porcellus, UniProt P97266) (P97266 whole entry): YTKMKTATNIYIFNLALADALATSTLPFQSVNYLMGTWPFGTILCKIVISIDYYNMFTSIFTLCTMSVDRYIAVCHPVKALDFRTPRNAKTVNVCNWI
Sequence of Delta-type opioid receptor (Rattus norvegicus, UniProt P33533) (P33533 whole entry): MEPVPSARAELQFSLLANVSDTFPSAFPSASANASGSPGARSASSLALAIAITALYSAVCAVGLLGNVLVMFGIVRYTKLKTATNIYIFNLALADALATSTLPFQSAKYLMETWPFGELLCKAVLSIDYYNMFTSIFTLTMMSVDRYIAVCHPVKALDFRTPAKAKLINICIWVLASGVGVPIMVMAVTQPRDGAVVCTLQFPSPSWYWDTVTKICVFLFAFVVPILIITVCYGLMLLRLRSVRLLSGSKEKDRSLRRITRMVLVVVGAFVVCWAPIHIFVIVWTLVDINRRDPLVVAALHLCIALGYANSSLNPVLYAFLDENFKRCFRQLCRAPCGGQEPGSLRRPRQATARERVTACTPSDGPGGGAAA
Sequence of Opioid receptors; mu & delta (Homo sapiens) (P35372 whole entry, looked up): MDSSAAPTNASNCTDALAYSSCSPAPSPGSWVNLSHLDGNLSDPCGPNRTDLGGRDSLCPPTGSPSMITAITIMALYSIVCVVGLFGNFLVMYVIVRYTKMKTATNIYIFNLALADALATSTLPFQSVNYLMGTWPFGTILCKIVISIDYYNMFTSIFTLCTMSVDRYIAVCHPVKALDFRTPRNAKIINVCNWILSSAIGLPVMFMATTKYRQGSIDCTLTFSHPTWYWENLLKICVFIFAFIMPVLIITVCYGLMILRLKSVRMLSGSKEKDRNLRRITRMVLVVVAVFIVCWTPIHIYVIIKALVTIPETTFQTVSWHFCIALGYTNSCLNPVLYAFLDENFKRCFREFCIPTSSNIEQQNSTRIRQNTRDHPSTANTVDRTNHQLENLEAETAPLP
Sequence of Opioid receptors; mu & delta (Homo sapiens) (P41143 whole entry, looked up): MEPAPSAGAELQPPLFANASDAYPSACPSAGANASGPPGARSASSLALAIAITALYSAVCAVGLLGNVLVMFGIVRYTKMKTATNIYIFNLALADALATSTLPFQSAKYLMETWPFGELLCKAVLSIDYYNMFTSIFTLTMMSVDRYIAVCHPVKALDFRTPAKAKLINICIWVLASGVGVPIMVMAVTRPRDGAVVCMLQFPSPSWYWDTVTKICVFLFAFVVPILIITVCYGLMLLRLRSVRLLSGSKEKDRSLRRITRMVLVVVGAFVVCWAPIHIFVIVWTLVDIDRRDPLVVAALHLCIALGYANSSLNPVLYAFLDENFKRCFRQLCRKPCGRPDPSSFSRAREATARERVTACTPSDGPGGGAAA

With `CC(C)[C@H](NC(=O)[C@H](CC(=O)O)NC(=O)[C@@H](C)NC(=O)[C@@H](C)NC(=O)[C@@H](N)Cc1ccc(O)cc1)C(=O)N[C@H](C(=O)NCC(N)=O)C(C)C`, the Ki in experiment [1] was determined as 5.72 nM; in experiment [2], 13600 nM.

With `CC(C)[C@H](NC(=O)[C@@H](NC(=O)C(C)(C)NC(=O)[C@H](Cc1ccccc1)NC(=O)[C@@H](C)NC(=O)[C@@H](N)Cc1ccc(O)cc1)C(C)C)C(=O)NCC(=O)O`, the results for the Ki in experiment [1] and in experiment [2] were 0.11 nM and 4.48 nM, respectively.

For the compound `CC(C)[C@H](NC(=O)[C@@H](NC(=O)[C@@H](CC(=O)O)NC(=O)C(C)(C)NC(=O)C(C)(C)NC(=O)[C@@H](N)Cc1ccc(O)cc1)C(C)C)C(=O)NCC(N)=O`, the IC50 ratio in experiment [3] was greater than 21.

Regarding `CC(C)[C@H](NC(=O)[C@H](CC(=O)O)NC(=O)C(C)(C)NC(=O)[C@@H](N)Cc1ccc(O)cc1)C(=O)N[C@H](C(=O)NCC(N)=O)C(C)C` (H-Y[Aib]DVVG-NH2), the Ki in experiment [1] was 2630 nM; in experiment [2] it was 441000 nM.

With `CC(C)[C@H](NC(=O)[C@@H](NC(=O)C(C)(C)NC(=O)[C@H](Cc1ccccc1)NC(=O)[C@@H](C)NC(=O)[C@@H](N)Cc1ccc(O)cc1)C(C)C)C(=O)NCC(N)=O`, the IC50 in experiment [4] is 4.5 nM; in experiment [5] it was 0.36 nM. For the same compound, the inhibitory constant (Ki) in experiment [1] stood at 0.2 nM; in experiment [2] it was 0.43 nM. For the same compound, in experiment [3], the IC50 ratio is 13.

On to `CC(C)[C@H](NC(=O)[C@H](CC(=O)O)NC(=O)C(C)(C)NC(=O)[C@@H](C)NC(=O)[C@@H](N)Cc1ccc(O)cc1)C(=O)N[C@H](C(=O)NCC(N)=O)C(C)C`, for which the IC50 in experiment [4] was greater than 10 nM; in experiment [5], 57.3 nM. In addition, the Ki in experiment [1] is 0.8 nM; in experiment [2], 4540 nM. In experiment [3], the IC50 ratio was greater than 175. Moreover, in experiment [6], the Selectivity ratio is 5680.

Turning to `CC(C)[C@H](NC(=O)[C@H](CC(=O)O)NC(=O)[C@H](Cc1ccccc1)NC(=O)C(C)(C)NC(=O)[C@@H](N)Cc1ccc(O)cc1)C(=O)N[C@H](C(=O)NCC(N)=O)C(C)C` (H-Y[Aib]FDVVG-NH2), the half-maximal inhibitory concentration (IC50) in experiment [4] is greater than 10 nM; in experiment [5], 1.44 nM. Moreover, the Ki came out at 0.12 nM in experiment [1] and 1020 nM in experiment [2]. Besides, the IC50 ratio in experiment [3] is greater than 7000.

`CC(NC(=O)[C@@H](N)Cc1ccc(O)cc1)C(=O)N[C@@H](Cc1ccccc1)C(=O)N[C@@H](CC(=O)O)C(=O)N[C@H](C(=O)N[C@H](C(=O)NCC(N)=O)C(C)C)C(C)C` (single isomer, unassigned) [DELTORPHIN C] showed an IC50 in experiment [4] of 420 nM.

Take `CC(C)[C@H](NC(=O)[C@H](CC(=O)O)NC(=O)C(C)(C)NC(=O)C(C)(C)NC(=O)[C@@H](N)Cc1ccc(O)cc1)C(=O)N[C@H](C(=O)NCC(N)=O)C(C)C`: the 50% inhibitory concentration (IC50) is greater than 10 nM in experiment [4] and 70 nM in experiment [5]. Moreover, the Ki was 3.62 nM in experiment [1] and 15200 nM in experiment [2].
